Results reported in ChEMBL document CHEMBL2384971, “Bioactive limonoid and triterpenoid constituents of Turraea pubescens” (J Nat Prod, 2013).
pIC50: −log10 of the molar value.

Key:
Artemia salina [1] = experiment: Toxicity in brine shrimp larva assessed as corrected mortality at 100 ppm after 24 hrs by microscopic analysis relative to control; assay type: functional
In short: (§1)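 Artemia salina larvae tested by a microwell method. Corrected mortality was derived from treatment-group mortality (Mt) against vehicle-control-group mortality (Mc).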

RAW264.7 [2] = experiment: Cytotoxicity against mouse RAW264.7 cells at 50 uM by MTT assay; assay type: cell-based; conditions: raw264.7, 50 µM
HL-60 = experiment: Cytotoxicity against human HL60 cells by MTT assay; assay type: functional, cell-based
RAW264.7 [3] = experiment: Antiinflammatory activity against LPS-stimulated mouse RAW264.7 cells assessed as inhibition of NO production after 18 hrs by Griess method; assay type: functional, cell-based; conditions: RAW264.7, 18 h
In short: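 RAW 264.7 murine macrophages were seeded at 2 × 10^5 cells/well in RPMI 1640 with 10% FBS at 37 °C under 5% CO2 and preincubated for 24 h. Cells were then exposed for 18 h to serial dilutions (top concentration 25 μM; DMSO solutions diluted in medium) plus 1 μg/mL LPS. Supernatants were mixed with Griess reagents A and B in triplicate and read at 570 nm after 5 min.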

Artemia salina [4] = experiment: Toxicity in brine shrimp larva assessed as corrected mortality at 10 ppm after 24 hrs by microscopic analysis relative to control; assay type: functional; in short: as §1
Artemia salina [5] = experiment: Toxicity in brine shrimp larva assessed as corrected mortality at 50 ppm after 24 hrs by microscopic analysis relative to control; assay type: functional; in short: as §1

Row | Structure (SMILES) | mortality at 100 ppm (Artemia salina [1]) [%] | Activity (RAW264.7 [2]) | pIC50 (HL-60) | pIC50 (RAW264.7 [3]) | mortality at 10 ppm (Artemia salina [4]) [%] | mortality at 50 ppm (Artemia salina [5]) [%]
1 | C=C1[C@@H]([C@@]2(C)C=CC(=O)C(C)(C)[C@@H]2CC(=O)OC)[C@@H](OC(C)=O)[C@H](OC(C)=O)[C@@]2(C)[C@H](C3=CC(O)OC3=O)C[C@H]3O[C@]132 (some centres not stated) | < 50 | Non-toxic | > 5.00 | < 4.70 | – | –
2 | C=C1[C@@H]([C@@]2(C)[C@H](OC(C)=O)CC(=O)C(C)(C)[C@@H]2CC(=O)OC)[C@@H](OC(C)=O)[C@H](OC(=O)C(C)C)[C@@]2(C)[C@H](c3ccoc3)C[C@H]3O[C@]132 | 81.7 | Non-toxic | > 5.00 | < 4.70 | 60.8 | 61.8
3 | C=C1[C@@H]([C@@]2(C)C=CC(=O)C(C)(C)[C@@H]2CC(=O)OC)[C@@H](OC(C)=O)[C@H](OC(=O)C(C)C)[C@@]2(C)[C@H](c3ccoc3)C[C@H]3O[C@]132 | – | Non-toxic | > 5.00 | < 4.70 | – | –
4 | C=C1[C@@H]([C@@]2(C)C=CC(=O)C(C)(C)[C@@H]2CC(=O)OC)[C@@H](OC(C)=O)[C@H](OC(=O)C(C)CC)[C@@]2(C)[C@H](c3ccoc3)C[C@H]3O[C@]132 (some centres not stated) | – | Non-toxic | > 5.00 | < 4.70 | – | –
5 | CCC(=O)O[C@@H]1C[C@H](OC(C)=O)[C@@]2(C)[C@@H]([C@@H](O)[C@@H](OC(C)=O)[C@@]3(C)C4=CC[C@@H](c5ccoc5)[C@]4(C)CC[C@@H]32)C1(C)C | – | Non-toxic | > 5.00 | < 4.70 | – | –
6 | C/C=C(\C)C(=O)O[C@H]1C[C@@H](OC(=O)CC)[C@@]2(C(=O)OC)CO[C@H]3[C@H]4O[C@]5(C)[C@H]6C[C@H](OC7OC=C[C@@]76O)[C@]5(O)[C@@]4(C)C4[C@]1(CO[C@]4(O)C(=O)OC)[C@@H]32 (some centres not stated) | – | Non-toxic | > 5.00 | < 4.70 | – | –
7 | C/C=C(\C)C(=O)O[C@H]1C[C@@H](OC(=O)CC)[C@@]2(C(=O)OC)CO[C@H]3[C@@H](O)[C@@](C)(C45OC4(C)C4C[C@H]5O[C@@H]5OC=CC45O)C4[C@]1(CO[C@]4(O)C(=O)OC)[C@@H]32 (some centres not stated) | – | Non-toxic | > 5.00 | < 4.70 | – | –
8 | CO[C@H]1O[C@@H]([C@@H]2OC2(C)C)C[C@H]1[C@@H]1CC=C2[C@]3(C)[C@H](O)C[C@H]4C(C)(C)C(=O)C=C[C@]4(C)[C@H]3CC[C@]21C | – | Non-toxic | > 5.00 | 4.76 | – | –
9 | CO[C@@H]1O[C@@H]([C@@H]2OC2(C)C)C[C@H]1[C@@H]1CCC2[C@]3(C)[C@H](O)C[C@H]4C(C)(C)C(=O)C=C[C@]4(C)[C@H]3CC[C@]21C (some centres not stated) | – | Non-toxic | > 5.00 | < 4.70 | – | –
10 | CC(=O)O[C@@H]1C[C@H]2C(C)(C)C(=O)C=C[C@]2(C)[C@H]2CC[C@]3(C)C(=CC[C@H]3[C@H]3COC(C)(C)[C@@H](O)[C@H](O)C3)[C@@]21C | 69.8 | Non-toxic | > 5.00 | < 4.70 | 0 | 6.7
11 | CC(=O)O[C@H]1C[C@@H]2[C@@]3(C)C=CC(=O)C(C)(C)[C@@H]3C[C@@H](O)[C@@]2(C)C2=CC[C@@H](c3ccoc3)[C@@]21C | 85 | Non-toxic | > 5.00 | 4.92 | 20.6 | 83.5
12 | CCC(=O)O[C@@H]1C[C@H](OC(C)=O)[C@@]2(C)[C@H]3[C@@H](OC[C@]13C)[C@@H](O)[C@@]1(C)C3=CC[C@@H](c4ccoc4)[C@]3(C)CC[C@@H]12 | 75.6 | Non-toxic | > 5.00 | 4.73 | 0 | 36.3
13 | C=C1[C@@H]([C@@]2(C)C=CC(=O)C(C)(C)[C@@H]2CC(=O)OC)[C@@H](OC(C)=O)[C@H](OC(C)=O)[C@@]2(C)[C@H](c3ccoc3)C[C@H]3O[C@]132 | < 50 | Non-toxic | > 5.00 | < 4.70 | – | –
14 | C[C@@H](C[C@@H](O)[C@H](O)C(C)(C)O)[C@@H]1CC[C@]2(C)C3=CC[C@H]4C(C)(C)[C@@H](O)CC[C@]4(C)[C@H]3CC[C@@]12C | – | Non-toxic | > 5.00 | < 4.70 | – | –
15 | C/C=C(\C)C(=O)O[C@H]1C[C@@H](OC(C)=O)[C@@]2(C(=O)OC)CO[C@H]3[C@@H](O)[C@@](C)([C@]45O[C@@]4(C)[C@@H]4C[C@H]5O[C@@H]5OC=C[C@@]54O)[C@H]4[C@]1(CO[C@]4(O)C(=O)OC)[C@@H]32 [AZADIRACHTIN A] | 81.7 | Non-toxic | > 5.00 | < 4.70 | 12.5 | 59.6
16 | C[C@@H](C[C@@H](O)[C@@H]1OC1(C)C)[C@@H]1CC[C@]2(C)C3=CC[C@H]4C(C)(C)[C@@H](O)CC[C@]4(C)[C@H]3CC[C@@]12C [DIHYDRONILOTICIN] | – | Non-toxic | > 5.00 | < 4.70 | – | –
17 | CC(=O)O[C@H]1C[C@@H]2[C@@]3(C)CCC(=O)C(C)(C)[C@@H]3C[C@@H](O)[C@@]2(C)C2=CC[C@@H](c3ccoc3)[C@@]21C [MZIKONONE] | 76.4 | Non-toxic | > 5.00 | < 4.70 | 0 | 36.9
18 | CC(=O)O[C@@H]1[C@H](O)[C@H]2C(C)(C)C(=O)C=C[C@]2(C)[C@H]2CC[C@]3(C)C(=CC[C@H]3c3ccoc3)[C@]12C [NIMONOL] | – | Non-toxic | > 5.00 | < 4.70 | – | –
19 | C=C1C2=CC[C@H](c3ccoc3)[C@]2(C)[C@@H](OC(C)=O)[C@H](OC(C)=O)[C@@H]1[C@@]1(C)C=CC(=O)C(C)(C)[C@@H]1CC(=O)OC [TURRAFLORIN A] | < 50 | Non-toxic | > 5.00 | 4.81 | – | –
20 | C=C1[C@@H]([C@@]2(C)C=CC(=O)C(C)(C)[C@@H]2CC(=O)OC)[C@@H](OC(C)=O)[C@H](OC(=O)C(C)C)[C@@]2(C)[C@H](C(=O)O)C[C@H]3O[C@]132 [TURRAPUBESIC ACID B] | – | Non-toxic | > 5.00 | < 4.70 | – | –
21 | C=C1[C@@H]([C@@]2(C)C=CC(=O)C(C)(C)[C@@H]2CC(=O)OC)[C@@H](OC(C)=O)[C@H](OC(=O)Cc2ccccc2)[C@@]2(C)[C@H](C3=CC(=O)OC3O)C[C@H]3O[C@]132 (some centres not stated) [TURRAPUBESIN E] | < 50 | Non-toxic | > 5.00 | < 4.70 | – | –
22 | C=C1[C@@H]([C@@]2(C)[C@H](OC(C)=O)CC(=O)C(C)(C)[C@@H]2CC(=O)OC)[C@@H](OC(C)=O)[C@H](OC(C)=O)[C@@]2(C)[C@H](c3ccoc3)C[C@H]3O[C@]132 [TURRAPUBIN A] | 54.7 | Non-toxic | > 5.00 | < 4.70 | 0 | 0.8
23 | C=C1[C@@H]2[C@@H](O[C@H]3CC(=O)C(C)(C)[C@H](CC(=O)OC)[C@]32C)[C@H](OC(C)=O)[C@@]2(C)[C@H](c3ccoc3)C[C@H]3O[C@]132 [TURRAPUBIN D] | – | Non-toxic | > 5.00 | < 4.70 | – | –
24 | C=C1[C@@H]([C@@]2(C)C=CC(=O)C(C)(C)[C@@H]2CC(=O)OC)[C@@H](OC(C)=O)[C@H](O)[C@@]2(C)[C@H](c3ccoc3)C[C@H]3O[C@]132 [TURRAPUBIN E] | < 50 | Non-toxic | > 5.00 | < 4.70 | – | –
25 | C=C1[C@@H]([C@@]2(C)C=CC(=O)C(C)(C)[C@@H]2CC(=O)OC)[C@@H](OC(C)=O)[C@H](OC(=O)C(C)C)[C@@]2(C)[C@H](C3=CC(O)OC3=O)C[C@H]3O[C@]132 (some centres not stated) [TURRAPUBIN H] | < 50 | Non-toxic | > 5.00 | < 4.70 | – | –
